Laboratory results as given in ChEMBL document CHEMBL3994580, “A novel class of α-glucosidase and HMG-CoA reductase inhibitors from Ganoderma leucocontextum and the anti-diabetic properties of ganomycin I in KK-Ay mice” (Eur J Med Chem, 2017).
Active and inactive are the calls of the source. The rule behind the calls is not given here.

What was measured:
Mus musculus [1] = assay: Decrease in hepatocyte hypertrophy in KK-Ay diabetic mouse model at 10 mg/kg/day administered via oral gavage once daily for 21 days by haematoxylin and eosin staining based microscopic or morphometric method; type: functional, organism-based
Summary of the method: (§1)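 At study end, liver and abdominal white adipose tissue were fixed in 10% formaldehyde PBS (pH 7.4), paraffin-embedded, sectioned and stained with haematoxylin/eosin. Sections were assessed by microscopy or morphometry at 20×.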

Mus musculus [2] = assay: Decrease in lipid droplet accumulation in liver in KK-Ay diabetic mouse model at 10 mg/kg/day administered via oral gavage once daily for 21 days by haematoxylin and eosin staining based microscopic or morphometric method; type: functional, organism-based; summary of the method: as §1
Mus musculus [3] = assay: Antidiabetic activity in KK-Ay diabetic mouse model assessed as reduction in HbA1C level at 10 mg/kg/day administered via oral gavage once daily for 21 days; type: functional, organism-based
Mus musculus [4] = assay: Decrease in size of adipocytes in abdominal white adipose tissue in KK-Ay diabetic mouse model at 10 mg/kg/day administered via oral gavage once daily for 21 days by haematoxylin and eosin staining based microscopic or morphometric method; type: functional, organism-based; summary of the method: as §1
Mus musculus [5] = assay: Hypolipidemic activity in KK-Ay diabetic mouse model assessed as reduction in serum total cholesterol level at 10 mg/kg/day administered via oral gavage once daily for 21 days; type: functional, organism-based
Summary of the method: (§2)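 Male KK-Ay mice (8 weeks old) on high-fat diet with water ad libitum, dosed by gavage once daily for 21 days (1 or 5 mg/kg test; rosiglitazone 10 mg/kg); female C57BL/6J mice as normal controls. Blood collected at study end. Serum lipids, insulin and glucose measured per cited method. ISI calculated from fasting blood glucose and fasting insulin. Mean ± SEM, n = 7-8.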

Mus musculus [6] = assay: Hypolipidemic activity in KK-Ay diabetic mouse model assessed as reduction in serum NEFA level at 10 mg/kg/day administered via oral gavage once daily for 21 days; type: functional, organism-based; summary of the method: as §2
Mus musculus [7] = assay: Antidiabetic activity in KK-Ay diabetic mouse model assessed as reduction in blood glucose level at 10 mg/kg/day administered via oral gavage once daily measured on day 19 at 30 to 60 mins post insulin challenge by insulin tolerance test; type: functional, organism-based
Summary of the method: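 ITT on day 19 of treatment: after 4 h fasting, insulin 0.6 U·kg-1 given intraperitoneally. Glycaemia was sampled from the tail tip before and at set times after injection, and the AUC was computed. Mean ± SEM, n = 8.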

Mus musculus [8] = assay: Effect on serum AST level in KK-Ay diabetic mouse model at 10 mg/kg/day administered via oral gavage once daily for 21 days; type: functional, organism-based; summary of the method: as §2
Mus musculus [9] = assay: Antidiabetic activity in KK-Ay diabetic mouse model assessed as reduction in serum insulin level at 10 mg/kg/day administered via oral gavage once daily for 21 days; type: functional, organism-based; summary of the method: as §2
Mus musculus [10] = assay: Hypoglycemic activity in KK-Ay diabetic mouse model assessed as increase in liver hepatic glycogen level at 10 mg/kg/day administered via oral gavage once daily for 4 weeks; type: functional, organism-based
Mus musculus [11] = assay: Antidiabetic activity in KK-Ay diabetic mouse model assessed as reduction in blood glucose level at 10 mg/kg/day administered via oral gavage once daily for 21 days measured at 30 to 60 mins post glucose challenge by oral glucose tolerance test; type: functional, organism-based
Summary of the method: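 OGTT on day 21 of daily gavage dosing in KK-Ay mice. Blood glucose read at time points including 30 and 60 min, and the AUC was calculated. Mean ± SEM, n = 8.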

Mus musculus [12] = assay: Antidiabetic activity in KK-Ay diabetic mouse model assessed as reduction in blood glucose level after 4 hrs fasting at 10 mg/kg/day administered via oral gavage once daily measured on day 3 post dose; type: functional, organism-based
Summary of the method: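 KK-Ay mice on high-fat diet, gavaged once daily (1 or 5 mg/kg; rosiglitazone 10 mg/kg). Blood glucose monitored sequentially after 4 h fasting. Mean ± SEM, n = 8, compared with the KK-Ay model group.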

Mus musculus [13] = assay: Antidiabetic activity in KK-Ay diabetic mouse model assessed as reduction in free diet blood glucose level at 10 mg/kg/day administered via oral gavage once daily measured on day 3 post dose; type: functional, organism-based
Summary of the method: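 Non-fasted (free diet) blood glucose was tracked serially in high-fat-fed KK-Ay mice given daily gavage doses (1 or 5 mg/kg; rosiglitazone 10 mg/kg). Mean ± SEM, n = 8.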

Mus musculus [14] = assay: Toxicity in KK-Ay diabetic mouse model assessed as changes in body weight at 10 mg/kg/day administered via oral gavage once daily for 21 days measured every 3 days during compound dosing; type: organism-based; settings: in vivo
Summary of the method: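 In high-fat-fed KK-Ay mice gavaged once daily for 21 days, individual body weight and cage food consumption were recorded every 3 days. Mean ± SEM, n = 8.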

Mus musculus [15] = assay: Hypolipidemic activity in KK-Ay diabetic mouse model assessed as reduction in serum triglyceride level at 10 mg/kg/day administered via oral gavage once daily for 21 days; type: functional, organism-based; summary of the method: as §2
Mus musculus [16] = assay: Antidiabetic activity in KK-Ay diabetic mouse model assessed as increase in insulin sensitivity index at 10 mg/kg/day administered via oral gavage once daily for 21 days; type: functional, organism-based; summary of the method: as §2
[17] = Inhibition of alpha-glucosidase in rat small intestinal mucosa assessed as reduction in glucose production using p-nitrophenyl alpha-D-glucopyranoside as substrate measured after 40 mins by glucose oxidase assay
Summary of the method: (§3)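 Rat small intestinal mucosa enzyme. Compound in DMSO mixed with substrate (maltose, sucrose or pNPG) and enzyme in 0.1 M phosphate buffer pH 6.9, incubated 40 min. Glucose released measured by glucose oxidase kit at 550 nm. Blank lacked enzyme, control lacked compound. Percent inhibition calculated from blank-corrected OD.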

[18] = Inhibition of maltase in rat small intestinal mucosa assessed as reduction in glucose production using maltose as substrate measured after 40 mins by glucose oxidase assay; summary of the method: as §3
[19] = target: Sucrase-isomaltase, intestinal (Rattus norvegicus, UniProt P23739); assay: Inhibition of sucrase in rat small intestinal mucosa assessed as reduction in glucose production using sucrose as substrate measured after 40 mins by glucose oxidase assay; summary of the method: as §3
[20] = Inhibition of baker's yeast alpha-glucosidase using p-nitrophenyl alpha-D-glucopyranoside as substrate preincubated for 10 mins followed by substrate addition measured for 15 mins; design: species or system Saccharomyces cerevisiae
Summary of the method: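 Baker's yeast α-glucosidase with pNPG, read at 405 nm. Control contained phosphate buffer in place of compound, and blank contained buffer in place of enzyme.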

[21] = target: T1, 3-hydroxy-3-methylglutaryl-coenzyme A reductase (Sus scrofa, UniProt Q1W675); assay: (§4) Inhibition of HMG-CoA reductase in pig liver microsomes using HMG-CoA as substrate preincubated for 5 mins followed by NADPH addition measured after 15 mins by colorimetric method
T1 sequence (Q1W675 whole entry): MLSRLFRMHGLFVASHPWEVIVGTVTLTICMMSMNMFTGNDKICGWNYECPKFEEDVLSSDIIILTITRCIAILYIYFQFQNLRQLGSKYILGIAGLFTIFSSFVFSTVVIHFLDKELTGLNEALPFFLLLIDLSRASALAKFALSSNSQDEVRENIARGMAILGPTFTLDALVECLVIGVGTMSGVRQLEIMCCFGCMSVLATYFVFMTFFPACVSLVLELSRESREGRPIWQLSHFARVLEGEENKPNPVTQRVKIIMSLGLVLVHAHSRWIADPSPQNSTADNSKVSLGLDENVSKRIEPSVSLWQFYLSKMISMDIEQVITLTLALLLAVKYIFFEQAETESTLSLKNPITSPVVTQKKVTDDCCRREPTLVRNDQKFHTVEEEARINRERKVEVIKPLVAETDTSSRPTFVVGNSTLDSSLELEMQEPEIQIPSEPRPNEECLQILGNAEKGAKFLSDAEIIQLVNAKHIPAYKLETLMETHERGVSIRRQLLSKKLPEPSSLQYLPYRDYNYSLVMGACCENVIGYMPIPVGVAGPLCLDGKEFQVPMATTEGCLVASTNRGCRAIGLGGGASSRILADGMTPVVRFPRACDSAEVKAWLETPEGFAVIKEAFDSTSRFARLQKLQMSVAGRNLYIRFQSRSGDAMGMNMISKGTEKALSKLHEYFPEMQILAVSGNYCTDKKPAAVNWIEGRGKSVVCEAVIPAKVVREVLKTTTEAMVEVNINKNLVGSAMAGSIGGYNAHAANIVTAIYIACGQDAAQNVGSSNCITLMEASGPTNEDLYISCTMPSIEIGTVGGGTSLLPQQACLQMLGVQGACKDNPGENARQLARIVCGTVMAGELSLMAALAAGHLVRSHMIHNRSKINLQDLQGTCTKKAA
Summary of the method: (§5)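 HMG-CoA reductase activity followed by absorbance at 340 nm. Blank had potassium phosphate buffer instead of enzyme, and control had buffer instead of compound. Percent inhibition calculated from blank-corrected OD.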

Saccharomyces cerevisiae = assay: Non-competitive inhibition of baker's yeast alpha-glucosidase using varying levels of p-nitrophenyl alpha-D-glucopyranoside as substrate preincubated for 10 mins followed by substrate addition measured for 15 mins by Lineweaver-Burk plot analysis
Summary of the method: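 Kinetics with inhibitor at 0.3 to 1 μM against α-glucosidase. pNPG at 2, 4, 6 and 8 μM. Initial velocities measured with and without inhibitor, and inhibition type assigned from Michaelis-Menten and Lineweaver-Burk plots.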

[22] = target: T2, 3-hydroxy-3-methylglutaryl-coenzyme A reductase (Sus scrofa) (UniProt Q1W675); assay: as §4; summary of the method: as §5
T2 sequence (whole entry): T1 sequence (Q1W675 whole entry)

Chain of Sucrase-isomaltase, intestinal (P23739 1-1013 limits assumed): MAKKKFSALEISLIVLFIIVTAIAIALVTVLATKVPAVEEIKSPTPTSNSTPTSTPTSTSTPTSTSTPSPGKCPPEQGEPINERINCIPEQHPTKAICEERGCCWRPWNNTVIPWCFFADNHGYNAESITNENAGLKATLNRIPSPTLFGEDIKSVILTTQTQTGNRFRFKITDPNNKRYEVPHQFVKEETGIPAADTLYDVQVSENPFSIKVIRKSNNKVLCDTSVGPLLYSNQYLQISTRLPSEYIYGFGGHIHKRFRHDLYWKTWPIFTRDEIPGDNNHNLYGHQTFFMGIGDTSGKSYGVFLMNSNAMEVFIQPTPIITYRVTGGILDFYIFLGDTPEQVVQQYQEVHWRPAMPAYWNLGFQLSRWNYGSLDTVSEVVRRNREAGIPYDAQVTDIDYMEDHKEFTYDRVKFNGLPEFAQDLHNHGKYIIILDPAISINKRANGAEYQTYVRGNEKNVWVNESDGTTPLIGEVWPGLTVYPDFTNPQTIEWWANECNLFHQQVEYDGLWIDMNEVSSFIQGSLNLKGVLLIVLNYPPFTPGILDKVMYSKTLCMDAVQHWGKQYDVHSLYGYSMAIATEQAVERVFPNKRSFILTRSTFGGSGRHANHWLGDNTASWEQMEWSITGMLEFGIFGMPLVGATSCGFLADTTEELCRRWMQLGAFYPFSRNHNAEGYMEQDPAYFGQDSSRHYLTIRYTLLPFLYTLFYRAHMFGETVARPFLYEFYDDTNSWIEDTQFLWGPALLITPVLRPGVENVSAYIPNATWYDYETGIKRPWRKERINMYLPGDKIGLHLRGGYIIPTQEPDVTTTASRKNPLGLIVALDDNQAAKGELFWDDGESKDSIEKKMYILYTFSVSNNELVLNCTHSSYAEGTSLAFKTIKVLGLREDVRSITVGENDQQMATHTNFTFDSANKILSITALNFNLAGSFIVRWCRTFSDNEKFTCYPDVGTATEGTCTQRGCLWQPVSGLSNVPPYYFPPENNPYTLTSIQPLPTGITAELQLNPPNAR
Chain of Sucrase-isomaltase, intestinal (P23739 1014-1841 limits assumed): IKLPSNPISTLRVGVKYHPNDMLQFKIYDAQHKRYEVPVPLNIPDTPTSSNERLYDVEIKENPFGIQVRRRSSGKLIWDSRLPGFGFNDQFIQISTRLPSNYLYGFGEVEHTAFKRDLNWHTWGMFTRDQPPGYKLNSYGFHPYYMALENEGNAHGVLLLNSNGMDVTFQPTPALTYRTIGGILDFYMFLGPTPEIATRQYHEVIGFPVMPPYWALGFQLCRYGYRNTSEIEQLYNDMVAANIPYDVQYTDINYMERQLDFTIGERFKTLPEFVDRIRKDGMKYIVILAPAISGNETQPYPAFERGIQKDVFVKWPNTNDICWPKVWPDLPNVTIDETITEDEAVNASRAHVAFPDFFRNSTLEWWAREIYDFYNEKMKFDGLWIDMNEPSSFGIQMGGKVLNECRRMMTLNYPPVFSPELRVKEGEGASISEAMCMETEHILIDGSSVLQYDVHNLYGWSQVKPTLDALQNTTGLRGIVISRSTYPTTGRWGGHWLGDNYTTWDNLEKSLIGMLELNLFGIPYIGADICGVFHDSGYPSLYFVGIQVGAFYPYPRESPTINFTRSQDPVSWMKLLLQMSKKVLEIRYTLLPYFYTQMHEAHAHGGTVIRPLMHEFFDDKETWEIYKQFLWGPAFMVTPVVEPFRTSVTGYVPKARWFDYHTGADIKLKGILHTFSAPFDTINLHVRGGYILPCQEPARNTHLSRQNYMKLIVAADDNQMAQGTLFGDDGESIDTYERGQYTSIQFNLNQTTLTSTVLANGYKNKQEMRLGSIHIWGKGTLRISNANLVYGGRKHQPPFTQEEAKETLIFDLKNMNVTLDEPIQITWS

Structure (SMILES)	IC50 [17] [µM]	IC50 [18] [µM]	IC50 [19] [µM]	IC50 [20] [µM]	IC50 [21] [µM]	inhibition (Saccharomyces cerevisiae)	inhibition [22]	also measured
CN(CCOc1ccc(CC2SC(=O)NC2=O)cc1)c1ccccn1 (stereo unspecified) [ROSIGLITAZONE]	–	–	–	–	–	–	–	Activity (Mus musculus [1]): inactive; Activity (Mus musculus [2]): inactive; Activity (Mus musculus [3]): Active; Activity (Mus musculus [4]): Active; Activity (Mus musculus [5]): Active; Activity (Mus musculus [6]): Active; Activity (Mus musculus [7]): Active; Activity (Mus musculus [8]): inactive; Activity (Mus musculus [9]): Active; Activity (Mus musculus [10]): inactive; Activity (Mus musculus [11]): Active; Activity (Mus musculus [12]): Active; Activity (Mus musculus [13]): Active; Activity (Mus musculus [14]): Toxic; Activity (Mus musculus [15]): Active; Activity (Mus musculus [16]): Active
C/C1=C/CC/C(=C/Cc2cc(O)ccc2O)C(=O)OC(C)(C)[C@H](O)CC1	3.6	45.8	> 100	6.3	> 100	Active	–	–
COC1(c2cc(O)ccc2O)C=C(CC/C=C(\C)CC/C=C(\C)C=O)C(=O)O1 (stereo unspecified)	15.8	23.8	> 100	10.2	56.9	Active	Dose-dependent effect	–
C/C(C=O)=C\CC/C(C)=C/CCC1=C[C@H](c2cc(O)ccc2O)OC1=O	15.8	80.1	> 100	12.7	> 100	Active	–	–
C[C@H]1O[C@H](O[C@H]2[C@H](O)[C@@H](O)[C@@H](O[C@H]3[C@H](O)[C@@H](O)C(O)O[C@@H]3CO)O[C@@H]2CO)[C@H](O)[C@@H](O)[C@@H]1N[C@H]1C=C(CO)[C@@H](O)[C@H](O)[C@H]1O (stereo partly specified) [ACARBOSE]	–	–	–	273	–	–	–	–

Continued, in another order:

IC50 [17] [µM]	IC50 [18] [µM]	IC50 [19] [µM]	IC50 [20] [µM]	IC50 [21] [µM]	inhibition (Saccharomyces cerevisiae)	inhibition [22]	Structure (SMILES)	also measured
> 100	> 100	> 100	> 100	> 100	–	–	CC(C)=CCC/C(C)=C/CC/C(=C\Cc1cc(O)ccc1O)C(=O)O	–
61.2	46.2	> 100	32.1	> 100	Active	–	CC(C)=CCC/C(C)=C/CCC(CC(=O)c1cc(O)ccc1O)C(=O)O (stereo unspecified) [FORNICIN C]	–
5.9	17.8	35.5	1.6	29.3	Active	Dose-dependent effect	CC(C)=CCC/C(C)=C/CC/C(=C/Cc1cc(O)ccc1O)C(=O)O [GANOMYCIN B]	–
6.4	18.1	> 100	3.2	45.2	Active	Dose-dependent effect	CC(C)=CCC/C(C)=C/CC/C(=C/C(=O)c1cc(O)ccc1O)C(=O)O	–
